Measured values published in ChEMBL document CHEMBL2331438, “An efficient domino reaction in ionic liquid: synthesis and biological evaluation of some pyrano- and thiopyrano-fused heterocycles” (2013).
≈ marks a conversion by molar mass, not a printed value.

Experiments:
Streptococcus pneumoniae = experiment: Antibacterial activity against Streptococcus pneumoniae MTCC 1936 after 24 hrs by broth microdilution method; format: functional
[1] = tested on: Mycobacterium tuberculosis; experiment: Antimycobacterial activity against Mycobacterium tuberculosis H37Rv at 250 ug/ml; format: functional
Summary of the method: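 M. tuberculosis H37Rv tested on L.J. (Löwenstein–Jensen) medium.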

Clostridium tetani = experiment: Antibacterial activity against Clostridium tetani MTCC 449 after 24 hrs by broth microdilution method; format: functional
Candida albicans = experiment: Antifungal activity against Candida albicans MTCC 227 after 48 hrs by broth microdilution method; format: functional; conditions: MTCC 227, 48 h
Salmonella typhi = experiment: Antibacterial activity against Salmonella typhi MTCC 98 after 24 hrs by broth microdilution method; format: functional, Salmonella enterica subsp. enterica serovar Typhi
Escherichia coli = experiment: Antibacterial activity against Escherichia coli MTCC 443 after 24 hrs by broth microdilution method; format: functional
Bacillus subtilis = experiment: Antibacterial activity against Bacillus subtilis MTCC 441 after 24 hrs by broth microdilution method; format: functional
Aspergillus fumigatus = experiment: Antifungal activity against Aspergillus fumigatus MTCC 3008 after 48 hrs by broth microdilution method; format: functional; conditions: MTCC 3008, 48 h
Vibrio cholerae = experiment: Antibacterial activity against Vibrio cholerae MTCC 3906 after 24 hrs by broth microdilution method; format: functional
[2] = Antioxidant activity assessed as ascorbic acid equivalent ferric ion reducing activity per 100 gram at 200 ug/ml by FRAP assay; format: functional
[3] = Salmonella enterica, MTCC 98, 24 h

| Molecule | MIC (Streptococcus pneumoniae; MTCC 1936, 24 h) [µg/mL] | inhibition at 250 µg/mL [1] [%] | MIC (Clostridium tetani; MTCC 449, 24 h) [µg/mL] | MIC (Candida albicans) [µg/mL] | MIC (Salmonella typhi; [3]) [µg/mL] | MIC (Escherichia coli; MTCC 443, 24 h) [µg/mL] | MIC (Bacillus subtilis; MTCC 441, 24 h) [µg/mL] | MIC (Aspergillus fumigatus) [µg/mL] | MIC (Vibrio cholerae; MTCC 3906, 24 h) [µg/mL] | Activity [2] [mmol] | MIC (Streptococcus pneumoniae) [µg/mL] | MIC (Clostridium tetani) [µg/mL] | MIC (Salmonella typhi; Salmonella enterica subsp. enterica serovar Typhi) [µg/mL] | MIC (Escherichia coli) [µg/mL] | MIC (Bacillus subtilis) [µg/mL] | MIC (Vibrio cholerae) [µg/mL] |
| --- | --- | --- | --- | --- | --- | --- | --- | --- | --- | --- | --- | --- | --- | --- | --- | --- |
| Cc1nn(-c2ccccc2)c2c1[C@@H]1c3cc4ccccc4nc3SC[C@@H]1CO2 | 200 (≈ 519 µM) | 87 | 62.5 (≈ 162 µM) | 500 (≈ 1300 µM) | 125 (≈ 324 µM) | 100 (≈ 259 µM) | 200 (≈ 519 µM) | 500 (≈ 1300 µM) | 100 (≈ 259 µM) | 126 | – | – | – | – | – | – |
| CCn1cc(C(=O)O)c(=O)c2cc(F)c(N3CCNCC3)cc21 [NORFLOXACIN] | 10 (≈ 31.3 µM) | – | 50 (≈ 157 µM) | – | 10 (≈ 31.3 µM) | 10 (≈ 31.3 µM) | 100 (≈ 313 µM) | – | 10 (≈ 31.3 µM) | – | – | – | – | – | – | – |
| Cc1nn(-c2ccc(Cl)c(Cl)c2)c2c1[C@@H]1c3c(ccc4c(C)cc(=O)oc34)OC[C@@H]1C(C)(C)O2 | 250 (≈ 503 µM) | 70 | 250 (≈ 503 µM) | 200 (≈ 402 µM) | 250 (≈ 503 µM) | 200 (≈ 402 µM) | 250 (≈ 503 µM) | 500 (≈ 1010 µM) | 125 (≈ 251 µM) | 150 | – | – | – | – | – | – |
| Cc1nn(-c2cccc(Cl)c2)c2c1[C@@H]1c3cc4ccccc4nc3SC[C@@H]1CO2 | 250 (≈ 595 µM) | 61 | 125 (≈ 298 µM) | > 1000 | 100 (≈ 238 µM) | 62.5 (≈ 149 µM) | 200 (≈ 476 µM) | 1000 (≈ 2380 µM) | 200 (≈ 476 µM) | 128 | – | – | – | – | – | – |
| Cc1ccc(-n2nc(C)c3c2OC[C@H]2COc4ccc5c(C)cc(=O)oc5c4[C@@H]32)cc1 | 250 (≈ 603 µM) | 32 | 200 (≈ 483 µM) | 1000 (≈ 2410 µM) | 250 (≈ 603 µM) | 200 (≈ 483 µM) | 250 (≈ 603 µM) | 250 (≈ 603 µM) | 200 (≈ 483 µM) | 213 | – | – | – | – | – | – |
| Cc1ccc(-n2nc(C)c3c2OC(C)(C)[C@H]2CSc4nc5c(C)cccc5cc4[C@@H]32)cc1 (single isomer, unassigned) | 100 (≈ 226 µM) | 91 | 200 (≈ 453 µM) | 250 (≈ 566 µM) | 125 (≈ 283 µM) | 125 (≈ 283 µM) | 100 (≈ 226 µM) | 500 (≈ 1130 µM) | 200 (≈ 453 µM) | 161 | – | – | – | – | – | – |
| Cc1nn(-c2cc(Cl)ccc2Cl)c2c1[C@@H]1c3c(ccc4c(C)cc(=O)oc34)OC[C@@H]1C(C)(C)O2 | 100 (≈ 201 µM) | – | – | 500 (≈ 1010 µM) | – | 100 (≈ 201 µM) | 100 (≈ 201 µM) | 500 (≈ 1010 µM) | – | 187 | – | – | – | – | – | – |
| Cc1nn(-c2ccccc2Cl)c2c1[C@@H]1c3c(ccc4c(C)cc(=O)oc34)OC[C@@H]1C(C)(C)O2 | 250 (≈ 540 µM) | 40 | 250 (≈ 540 µM) | 1000 (≈ 2160 µM) | 125 (≈ 270 µM) | 125 (≈ 270 µM) | 100 (≈ 216 µM) | 200 (≈ 432 µM) | 250 (≈ 540 µM) | 210 | – | – | – | – | – | – |
| GENTAMICIN | – | – | – | – | – | – | – | – | – | – | 0.5 | 5 | 5 | 0.05 | 1 | 5 |
| Cc1nn(-c2cccc(Cl)c2)c2c1[C@@H]1c3c(ccc4c(C)cc(=O)oc34)OC[C@@H]1C(C)(C)O2 | 62.5 (≈ 135 µM) | 29 | 200 (≈ 432 µM) | 500 (≈ 1080 µM) | 200 (≈ 432 µM) | 200 (≈ 432 µM) | 200 (≈ 432 µM) | 1000 (≈ 2160 µM) | 250 (≈ 540 µM) | 225 | – | – | – | – | – | – |
| Cc1ccc(-n2nc(C)c3c2OC[C@H]2CSc4nc5ccccc5cc4[C@@H]32)cc1 | 62.5 (≈ 156 µM) | 33 | 200 (≈ 501 µM) | 1000 (≈ 2500 µM) | 125 (≈ 313 µM) | 125 (≈ 313 µM) | 200 (≈ 501 µM) | 1000 (≈ 2500 µM) | 200 (≈ 501 µM) | 121 | – | – | – | – | – | – |
| Cc1ccc(-n2nc(C)c3c2OC(C)(C)[C@H]2COc4ccc5c(C)cc(=O)oc5c4[C@@H]32)cc1 | 100 (≈ 226 µM) | 32 | 250 (≈ 565 µM) | 250 (≈ 565 µM) | 250 (≈ 565 µM) | 100 (≈ 226 µM) | 250 (≈ 565 µM) | 250 (≈ 565 µM) | 500 (≈ 1130 µM) | 240 | – | – | – | – | – | – |
| Cc1nn(-c2ccc(Cl)c(Cl)c2)c2c1[C@@H]1c3cc4cccc(C)c4nc3SC[C@@H]1CO2 | 62.5 (≈ 133 µM) | 38 | 250 (≈ 534 µM) | 500 (≈ 1070 µM) | 250 (≈ 534 µM) | 250 (≈ 534 µM) | 200 (≈ 427 µM) | 1000 (≈ 2130 µM) | 250 (≈ 534 µM) | 61.7 | – | – | – | – | – | – |
| Cc1nn(-c2ccccc2)c2c1[C@@H]1c3c(ccc4c(C)cc(=O)oc34)OC[C@@H]1CO2 | 250 (≈ 624 µM) | 65 | 250 (≈ 624 µM) | > 1000 | 200 (≈ 499 µM) | 250 (≈ 624 µM) | 500 (≈ 1250 µM) | > 1000 | 250 (≈ 624 µM) | 120 | – | – | – | – | – | – |
| Cc1nn(-c2cccc(Cl)c2)c2c1[C@@H]1c3cc4cccc(C)c4nc3SC[C@@H]1CO2 | 250 (≈ 576 µM) | 82 | 200 (≈ 461 µM) | 1000 (≈ 2300 µM) | 500 (≈ 1150 µM) | 250 (≈ 576 µM) | 250 (≈ 576 µM) | 200 (≈ 461 µM) | 200 (≈ 461 µM) | 125 | – | – | – | – | – | – |
